Assay results: article PMC8109618 (Bioorganic & medicinal chemistry, 2020)

Experiments:
hFXIa–DEGR = hFXIa–DEGR (Homo sapiens, UniProt P03951); test: Fluorescence titration of active site dansylated hFXIa; assay type: binding
hFXIa [1] = target: T1, hFXIa (Homo sapiens, UniProt P03951); test: Direct inhibition of hFXIa, chromogenic substrate; assay type: biochemical; settings: for selectivity for hFXIa over FXa and trypsin: based on inhibition at >200 μM
hFXIa [2] = target: T1, hFXIa; test: Analytical ultracentrifugation of hFXIa–inhibitor complex; settings: 100 μM inhibitor, 20 °C; dimeric form, same as hFXIa alone
hFXIa [3] = target: T1, hFXIa; assay type: biochemical
In short: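 Human plasma FXIa. The initial rate of S-2366 ([…]) hydrolysis was taken from the linear A405 rise, with under 10% substrate consumed. S-2366 was varied from 0.03 to 2 mM at a fixed test compound concentration. Buffer was 50 mM Tris-HCl pH 7.4 with 150 mM NaCl, 0.1% PEG8000 and 0.02% Tween80, at 37 °C. KM and VMAX came from a nonlinear hyperbolic Michaelis–Menten fit.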

trypsin = target: T2, trypsin (Bos taurus, UniProt P00760); test: Direct inhibition of trypsin, chromogenic substrate; assay type: biochemical, bovine; settings: not shown
T2 sequence (P00760 24-246): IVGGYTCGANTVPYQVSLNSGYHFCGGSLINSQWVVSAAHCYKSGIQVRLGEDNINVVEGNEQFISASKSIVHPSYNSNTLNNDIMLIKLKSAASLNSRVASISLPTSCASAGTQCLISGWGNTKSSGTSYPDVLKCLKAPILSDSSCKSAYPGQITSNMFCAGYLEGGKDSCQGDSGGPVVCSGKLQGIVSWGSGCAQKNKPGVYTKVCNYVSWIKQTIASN
In short: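 Bovine trypsin was held as stock in 50 mM Tris-HCl, pH 7.4, 150 mM NaCl, 0.1% PEG8000, 0.02% Tween80. The assay used 2.5 ng/ml enzyme with 80 μM S-2222 (in-well) at 37 °C, pH 7.4. Percent inhibition was calculated from the ratio of activity with versus without test compound.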

FXa = FXa (Homo sapiens, UniProt P00742); test: Direct inhibition of FXa, chromogenic substrate; assay type: biochemical; settings: not shown
In short: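 Human plasma FXa was held as stock in 20 mM Tris-HCl, pH 7.4, 100 mM NaCl, 2.5 mM CaCl2, 0.1% PEG8000, 0.02% Tween80. […] Percent inhibition came from the ratio of proteolytic activity with versus without test compound.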

T1 sequence (P03951 388-625 limits assumed): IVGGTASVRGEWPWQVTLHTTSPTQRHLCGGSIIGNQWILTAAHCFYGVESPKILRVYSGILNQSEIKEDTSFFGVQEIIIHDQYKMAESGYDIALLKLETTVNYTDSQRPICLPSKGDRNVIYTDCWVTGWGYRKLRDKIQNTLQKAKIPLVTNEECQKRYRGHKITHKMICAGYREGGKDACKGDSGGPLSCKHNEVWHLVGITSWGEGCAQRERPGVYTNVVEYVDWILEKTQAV
T1 sequence (P03951 19-387 partner limits assumed): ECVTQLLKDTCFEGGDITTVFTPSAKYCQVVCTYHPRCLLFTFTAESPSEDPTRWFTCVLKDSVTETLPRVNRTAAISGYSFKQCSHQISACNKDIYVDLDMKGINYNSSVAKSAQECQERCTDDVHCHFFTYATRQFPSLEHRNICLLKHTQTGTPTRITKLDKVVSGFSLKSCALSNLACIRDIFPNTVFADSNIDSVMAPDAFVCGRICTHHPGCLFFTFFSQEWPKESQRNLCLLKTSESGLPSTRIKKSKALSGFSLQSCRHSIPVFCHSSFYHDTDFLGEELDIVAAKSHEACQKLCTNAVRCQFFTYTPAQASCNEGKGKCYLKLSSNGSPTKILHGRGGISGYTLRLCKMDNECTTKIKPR
Sequence of hFXIa–DEGR (P03951 388-625 limits assumed): as the sequence (P03951 388-625 limits assumed) above
Sequence of hFXIa–DEGR (P03951 19-387 partner limits assumed): as the sequence (P03951 19-387 partner limits assumed) above
Sequence of FXa (P00742 235-488 limits assumed): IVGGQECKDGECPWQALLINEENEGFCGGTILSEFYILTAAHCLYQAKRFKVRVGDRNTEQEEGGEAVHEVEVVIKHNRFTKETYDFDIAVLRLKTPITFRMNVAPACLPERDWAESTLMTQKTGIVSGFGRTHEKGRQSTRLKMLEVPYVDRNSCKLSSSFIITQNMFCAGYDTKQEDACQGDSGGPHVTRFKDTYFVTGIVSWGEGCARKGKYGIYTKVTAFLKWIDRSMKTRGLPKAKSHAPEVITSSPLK
Sequence of FXa (P00742 41-179 partner limits assumed): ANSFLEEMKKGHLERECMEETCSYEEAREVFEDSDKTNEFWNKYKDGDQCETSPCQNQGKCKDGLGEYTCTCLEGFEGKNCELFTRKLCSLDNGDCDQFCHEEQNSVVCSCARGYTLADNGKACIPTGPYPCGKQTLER

| SMILES | selectivity for hFXIa over FXa and trypsin (hFXIa [1]) [fold] | concentration at which trypsin is inhibited (trypsin) [µM] | concentration at which FXa is inhibited (FXa) [µM] | other results |
| --- | --- | --- | --- | --- |
| O=c1[nH]c(-c2ccc(OS(=O)(=O)[O-])cc2)nc2ccccc12.[Na+] [Inhibitor 2S] | – | – | – | fold higher KD than the next compound (hFXIa–DEGR; 2S vs 18S, 18S vs 19S): ~ 3.2 fold |
| O=c1c2ccccc2nc(-c2ccc(OS(=O)(=O)[O-])cc2)n1CCCCCn1c(-c2ccc(OS(=O)(=O)[O-])cc2)nc2ccccc2c1=O.[Na+].[Na+] [Inhibitor 11S] | – | – | – | increase in potency as compared to the monomeric fragment (hFXIa [1]; IC50 ratio vs monomer 2S): ~ 7 fold |
| O=c1c2ccccc2nc(-c2ccc(OS(=O)(=O)[O-])cc2)n1CCCCCCCCCn1c(-c2ccc(OS(=O)(=O)[O-])cc2)nc2ccccc2c1=O.[Na+].[Na+] [Inhibitor 19S] | – | – | – | n (Hill coefficient) (hFXIa–DEGR; 250 nM FXIa–DEGR, pH 7.4, 37 °C): 5.0±0.4; sedimentation coefficient s of hFXIa–inhibitor complex (hFXIa [2]): 6.6 S; mechanism of inhibition (hFXIa [3]; KM invariant, VMAX decreased): non-competitive; VMAX (hFXIa [3]; at 120 μM inhibitor, pH 7.4, 37 °C): 9.7±0.37 mAU/min |
| O=c1c2ccccc2nc(-c2ccc(OS(=O)(=O)[O-])cc2)n1CCCCCCCCCCn1c(-c2ccc(OS(=O)(=O)[O-])cc2)nc2ccccc2c1=O.[Na+].[Na+] [Inhibitor 20S] | > 25 | > 200 | > 200 | – |
| O=c1c2ccccc2nc(-c2ccc(OS(=O)(=O)[O-])cc2)n1CCCCCCCCCCCn1c(-c2ccc(OS(=O)(=O)[O-])cc2)nc2ccccc2c1=O.[Na+].[Na+] [Inhibitor 21S] | > 25 | > 200 | > 200 | – |
